RGS4 pot = RGS4 potentiators or activators, primary screen, cell-based, HEK293 M3R inducible RGS4, calcium flux | B-score at 10 µM | AID 463111, 2010 | carbachol calcium flux Fluo4; stronger effect = lower value | 0.92% of 310,000 active;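 active = B-score of the integrated calcium signal more than 4 SD below the library mean, with starting fluorescence not abnormally high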;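 also: negative B-score means reduced calcium response which marks RGS4 activation or potentiation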
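Test system: HEK293 cells with stable M3R and inducible RGS4; also added: carbachol at ECmax as muscarinic agonist stimulus; schedule: dye loading 30 min 37 °C, buffer rest 30 min RT; technique: kinetic calcium fluorescence imaging with Fluo4-AM dye, 2 µM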
MrgX1 agonist = agonists of human MrgX1 receptor, primary screen, HEK293 cells, Fluo-4 calcium flux. AID 588627, 2011. Fluo-4 calcium fluorescence, agonist mode; stronger effect = higher value. 0.44% of 310,000 active. Mas-related G-protein coupled receptor member X1 (Homo sapiens), Q96LB2. B-score at 10 µM;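 active = calcium response B-score plate-corrected fluorescence ratio at least 3 library SD, with starting fluorescence B-score inside 5 SD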
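Test system: HEK293 cells stably expressing human MrgX1 receptor; Input: fifteen thousand cells per well; Dosing: compound delivered in addition one of three; Schedule: overnight seeding, then 1 h dark dye loading; Technique: Fluo-4 NW calcium fluorescence; Measure: B-scored fluorescence response ratio; Controls: positive and negative controls per plate.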
RGS4 block = RGS4 inhibitors, primary screen, cell-based, HEK293 M3R inducible RGS4, calcium flux. Fluo-4 calcium flux; stronger effect = higher value; triggered by carbachol at its EC20. B-score at 10 µM. 0.45% of 310,000 active. AID 463165, 2010;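 active = B-score, a plate-corrected calcium signal, over three deviations above library mean, with baseline fluorescence within five deviations of library mean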;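 also: RGS4 expression induced by doxycycline in cells with stable M3 receptor; B-score is computed from the integrated fluorescence ratio over baseline after carbachol; higher B-score means a larger calcium signal and so more RGS4 inhibition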
MrgX1 antag = antagonists of human MrgX1 receptor, primary screen, HEK293 cells, Fluo-4 calcium flux; Mas-related G-protein coupled receptor member X1 (Homo sapiens), Q96LB2; BAM8-22 antagonism; stronger effect = lower value; B-score at 10 µM; 1.3% of 310,000 active; AID 588676, 2011;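 active = calcium-response B-score plate-corrected more than 3 library SD below zero, starting fluorescence within 5 deviations, no agonist response on first addition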;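 also: peak minus trough fluorescence over baseline after final BAM8-22 challenge near maximal dose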
Cl transport mod = KCC2 cotransporter modulators, thallium flux, primary screen, cell-based, HEK293 KCC2, FluoZin-2 fluorescence, MLSMR; B-score of Tl+ flux slope (higher = more flux/activation; lower = inhibition) at 10 µM; 2.2% of 190,000 active; Solute carrier family 12 member 5 (Homo sapiens), Q9H2X9; KCC2 cells, thallium flux FluoZin-2 fluorescence; AID 1456, 2008;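 active = thallium flux slope and its plate-corrected score both differing from the plate sample mean at a set confidence after two filtering rounds, in either direction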;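 also: slope of fluorescence scaled to starting intensity during 10 to 20 s after thallium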
Target sequence (Q9H2X9 whole entry, looked up): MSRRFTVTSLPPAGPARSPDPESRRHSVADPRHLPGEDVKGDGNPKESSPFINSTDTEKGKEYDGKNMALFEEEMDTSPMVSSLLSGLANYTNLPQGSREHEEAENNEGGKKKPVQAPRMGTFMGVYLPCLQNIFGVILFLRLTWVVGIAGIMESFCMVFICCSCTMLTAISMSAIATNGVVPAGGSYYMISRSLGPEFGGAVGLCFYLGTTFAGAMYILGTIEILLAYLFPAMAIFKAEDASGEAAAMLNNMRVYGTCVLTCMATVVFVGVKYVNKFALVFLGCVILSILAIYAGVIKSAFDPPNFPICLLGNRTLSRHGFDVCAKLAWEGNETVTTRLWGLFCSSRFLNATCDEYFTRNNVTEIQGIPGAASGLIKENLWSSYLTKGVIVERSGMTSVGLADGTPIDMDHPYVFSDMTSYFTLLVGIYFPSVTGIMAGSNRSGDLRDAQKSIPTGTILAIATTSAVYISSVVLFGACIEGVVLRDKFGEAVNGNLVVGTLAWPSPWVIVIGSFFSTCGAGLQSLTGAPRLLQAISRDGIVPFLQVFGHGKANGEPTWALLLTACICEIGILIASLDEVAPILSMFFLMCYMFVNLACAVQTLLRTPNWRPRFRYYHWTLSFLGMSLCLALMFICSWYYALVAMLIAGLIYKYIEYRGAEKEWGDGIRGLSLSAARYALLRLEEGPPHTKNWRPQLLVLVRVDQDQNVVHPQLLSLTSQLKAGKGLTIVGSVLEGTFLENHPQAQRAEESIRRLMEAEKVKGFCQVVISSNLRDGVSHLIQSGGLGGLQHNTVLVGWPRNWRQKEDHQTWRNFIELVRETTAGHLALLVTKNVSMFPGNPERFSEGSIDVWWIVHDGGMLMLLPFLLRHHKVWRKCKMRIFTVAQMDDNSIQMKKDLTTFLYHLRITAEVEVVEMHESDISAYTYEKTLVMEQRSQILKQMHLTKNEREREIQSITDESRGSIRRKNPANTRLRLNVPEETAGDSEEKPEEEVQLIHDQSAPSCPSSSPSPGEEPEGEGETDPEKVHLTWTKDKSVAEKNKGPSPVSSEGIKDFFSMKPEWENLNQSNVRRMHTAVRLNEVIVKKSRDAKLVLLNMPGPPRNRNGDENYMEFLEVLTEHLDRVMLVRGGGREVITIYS
MrgX1 PAM = positive allosteric modulators of MrgX1, primary screen, HEK293 cells, Fluo-4 calcium flux; Mas-related G-protein coupled receptor member X1 (Homo sapiens), Q96LB2; 0.63% of 310,000 active; B-score at 10 µM; FDSS; stronger effect = higher value;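 active = plate-corrected calcium response at least 3 library SD above typical, normal starting fluorescence, not activating the receptor alone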;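 also: compound read alongside a low EC10 to EC30 dose of BAM8-22 agonist; peak minus trough fluorescence over baseline measured at the second addition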
Active calls of the source: *. Only some compounds are listed: those with a hit (about 4.7% of all), similar ones and a draw of the others.

`CO/N=C/C(c1ncc(C(F)(F)F)cc1Cl)S(=O)(=O)c1ccccc1` (centres undefined) gave RGS4 pot inactive, MrgX1 agonist inactive, RGS4 block inactive, MrgX1 antag -8.2* and MrgX1 PAM inactive.
CS(=O)(=O)N1CCN(C(=O)C2c3ccccc3Oc3ccccc32)CC1 was read as RGS4 pot -7.5*, MrgX1 agonist inactive, RGS4 block inactive, MrgX1 antag inactive, Cl transport mod -0.66 and MrgX1 PAM inactive.
For COc1ccc(OCc2n(CC(=O)OC3CC(C)CCC3C(C)C)c3ccccc3[n+]2C)cc1 (centres undefined) the results were RGS4 pot inactive, MrgX1 agonist inactive, RGS4 block inactive, MrgX1 antag -14*, Cl transport mod -0.96 and MrgX1 PAM inactive.
O=C(O)/C=C/C(=O)c1ccc2c(c1)CCc1ccccc1-2 was read as RGS4 pot inactive, MrgX1 agonist inactive, RGS4 block inactive, MrgX1 antag -5.2* and MrgX1 PAM inactive.
COc1cccc(C(C(=O)NCc2ccco2)N(Cc2ccco2)C(=O)Cn2nnc3ccccc32)c1 (centres undefined) was read as RGS4 pot -7.2*, MrgX1 agonist inactive, RGS4 block inactive, MrgX1 antag inactive, Cl transport mod -1.2 and MrgX1 PAM inactive.
For CC(=O)Nc1ccc(NC(=O)CSc2ccc(-c3ccco3)nn2)cc1 the results were RGS4 pot inactive, MrgX1 agonist inactive, RGS4 block inactive, MrgX1 antag inactive, Cl transport mod -1.6 and MrgX1 PAM inactive.
CCc1ccc(S(=O)(=O)Nc2cccc(-c3ccc4nnc(C)n4n3)c2)s1 was read as RGS4 pot inactive, MrgX1 agonist inactive, RGS4 block inactive, MrgX1 antag inactive and MrgX1 PAM inactive.
For Cc1cccc(C)c1OCC(=O)Nc1ccccc1N1CCCCC1 the results were RGS4 pot inactive, MrgX1 agonist inactive, RGS4 block inactive, MrgX1 antag inactive and MrgX1 PAM 7.4*.
For CC(C)(C)C(=O)c1sc2nc(-c3cccs3)cc(C(F)(F)F)c2c1N the results were RGS4 pot -9.7*, MrgX1 agonist inactive, RGS4 block inactive, MrgX1 antag inactive and MrgX1 PAM inactive.
`Cc1ccc(S(=O)(=O)N2CCC(=O)N(C(COCc3cccc(C)c3)Cc3ccccc3)CC2)cc1` (centres undefined) gave RGS4 pot inactive, MrgX1 agonist inactive, RGS4 block inactive, MrgX1 antag inactive, Cl transport mod -1.7 and MrgX1 PAM inactive.
For CCOc1ccc(C2C=C(c3ccccc3)Nc3ncnn32)cc1 (centres undefined) the results were RGS4 pot inactive, MrgX1 agonist inactive, RGS4 block inactive, MrgX1 antag inactive and MrgX1 PAM 11*.
CCNc1c(NC(=O)c2ccc3c(c2)OCO3)c(=O)oc2ccccc12 was read as RGS4 pot inactive, MrgX1 agonist inactive, RGS4 block inactive, MrgX1 antag inactive and MrgX1 PAM inactive.
For CC(C)c1nc(=S)c2ccccc2[nH]1 the results were RGS4 pot inactive, MrgX1 agonist inactive, RGS4 block inactive, MrgX1 antag inactive, Cl transport mod 19* and MrgX1 PAM inactive.
COc1ccc(/C(O)=C/C(=O)C(=O)NNC(=O)c2ccccc2)cc1 was read as RGS4 pot inactive, MrgX1 agonist inactive, RGS4 block inactive, MrgX1 antag inactive and MrgX1 PAM inactive.
Screening COc1cccc(OCc2cc(C(=O)N3CCN(c4ccccc4OC)CC3)no2)c1 returned RGS4 pot inactive, MrgX1 agonist inactive, RGS4 block inactive, MrgX1 antag inactive and MrgX1 PAM inactive.
Screening CCCCn1c(=O)nc2n(-c3ccccc3C)c3ccccc3cc-2c1=O returned RGS4 pot -7.6*, MrgX1 agonist inactive, RGS4 block inactive, MrgX1 antag inactive, Cl transport mod -0.56 and MrgX1 PAM inactive.
For Cc1[nH]n(-c2ccccc2)c(=O)c1C=Nc1ccc2[nH]c(=O)[nH]c2c1 the results were RGS4 pot inactive, MrgX1 agonist inactive, RGS4 block inactive, MrgX1 antag inactive, Cl transport mod -0.58 and MrgX1 PAM inactive.
`CC1=NN(C(N)=S)C(=O)C1N=Nc1ccccc1C` (centres undefined) gave RGS4 pot inactive, MrgX1 agonist inactive, RGS4 block inactive, MrgX1 antag inactive, Cl transport mod 18* and MrgX1 PAM inactive.
Cc1[nH]oc(=O)c1N=Nc1ccc2[nH]c(=O)[nH]c2c1 was read as RGS4 pot inactive, MrgX1 agonist inactive, RGS4 block inactive, MrgX1 antag inactive and MrgX1 PAM inactive.
`CN1CCN(C(c2cccc(Cl)c2)c2ccccc2Cl)CC1` (centres undefined) gave RGS4 pot -8*, MrgX1 agonist inactive, RGS4 block inactive, MrgX1 antag inactive, Cl transport mod 1.2 and MrgX1 PAM inactive.
Screening CCCN1C(=O)/C(=C/c2ccc(N3CCOCC3)cc2)NC1=S returned RGS4 pot inactive, MrgX1 agonist inactive, RGS4 block inactive, MrgX1 antag -6.1*, Cl transport mod -0.6 and MrgX1 PAM inactive.
For Cc1oncc1C(=O)Nc1cccc(C#N)c1 the results were RGS4 pot inactive, MrgX1 agonist inactive, RGS4 block inactive, MrgX1 antag inactive and MrgX1 PAM inactive.
COc1ccc(/C=C/C(=O)NC(=S)NCc2ccccc2)cc1OC was read as RGS4 pot inactive, MrgX1 agonist inactive, RGS4 block inactive, MrgX1 antag inactive, Cl transport mod 0.6 and MrgX1 PAM inactive.
For CCCOC(=O)/C(C(N)=NCc1ccccc1)=C(\O)OCCC the results were RGS4 pot inactive, MrgX1 agonist 28*, RGS4 block inactive, MrgX1 antag inactive, Cl transport mod -2.4 and MrgX1 PAM inactive.
For O=C(COC(=O)C12CC3CC(CC(C3)C1)C2)Nc1ccc([N+](=O)[O-])cc1Cl the results were RGS4 pot inactive, MrgX1 agonist inactive, RGS4 block inactive, MrgX1 antag -6.6*, Cl transport mod 1.4 and MrgX1 PAM inactive.

From PubChem
